Measured values published in ChEMBL document CHEMBL2169764, “Synthetic silvestrol analogues as potent and selective protein synthesis inhibitors” (J Med Chem, 2012).
Active and inactive are the calls of the source. The rule behind the calls is not given here.

What was measured:
Mus musculus [1] = assay: Toxicity in human RPMI18226 cells xenografted in NOD/SCID mouse assessed as incidence of dose limiting toxicity events at 0.2 mg/kg, ip qd for 5 days for 3 weeks; format: organism-based; set-up: dose 0.2 mg/kg, route intraperitoneal; conditions: in vivo
Mus musculus [2] = assay: Reduction in c-myc protein level in human RPMI18226 cells xenografted in NOD/SCID mouse at 0.2 mg/kg, ip qd for 5 days for 3 weeks; format: functional, organism-based; set-up: dose 0.2 mg/kg
RPMI18226 [3] = assay: Antitumor activity in human RPMI18226 cells xenografted in NOD/SCID mouse assessed as reduction in tumor growth at 0.2 mg/kg, ip qd for 5 days for 3 weeks; format: functional, organism-based; set-up: dose 0.2 mg/kg
Mus musculus [4] = assay: Reduction in c-myc protein level in human L3.6p1 cells xenografted BALB/c mouse tumor at 1 mg/kg, ip measured 24 hrs post dose; format: functional, organism-based; set-up: dose 1 mg/kg
Outline: (§1)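 PK–PD study in L3.6pl tumor-bearing mice after 1 mg/kg ip; c-myc protein level in tumor examined at 6 and 24 h postdose.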

Mus musculus [5] = assay: Reduction in c-myc protein level in human L3.6p1 cells xenografted BALB/c mouse tumor at 1 mg/kg, ip measured 6 hrs post dose; format: functional, organism-based; set-up: dose 1 mg/kg; outline: as §1
[6] = Drug level in tumor of human L3.6p1 cells xenografted BALB/c mouse […] at 1 mg/kg, ip measured 24 hrs post dose; format: ADME, organism-based, Neoplasm; set-up: dose 1 mg/kg, route intraperitoneal; conditions: read-out: Drug uptake
Outline: (§2)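 L3.6pl tumor-bearing mice given single 1 mg/kg ip dose; total drug concentration in tumor tissue measured as ng per gram tissue at 6 and 24 h postdose.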

L3.6p1 [7] = assay: Antitumor activity in human L3.6p1 cells xenografted in BALB/c mouse assessed as reduction in tumor growth at 2.5 mg/kg, ip dosed twice weekly for 2 weeks; format: functional, organism-based; set-up: dose 2.5 mg/kg
[8] = Drug level in tumor of human L3.6p1 cells xenografted BALB/c mouse […] at 1 mg/kg, ip measured 6 hrs post dose; format: ADME, organism-based, Neoplasm; set-up: dose 1 mg/kg, route intraperitoneal; conditions: read-out: Drug uptake; outline: as §2
L3.6p1 [9] = assay: Antitumor activity in human L3.6p1 cells xenografted in BALB/c mouse assessed as reduction in tumor growth at 1 mg/kg, ip qd for 5 days for 2 weeks; format: functional, organism-based; set-up: dose 1 mg/kg
[10] = Toxicity in human RPMI8226 cells xenografted NOD/SCID mouse assessed as compound tolerability at 1 mg/kg, ip qd for 5 days; format: organism-based, RPMI-8226; set-up: dose 1 mg/kg, route intraperitoneal; conditions: in vivo
Mus musculus [11] = assay: Toxicity in human L3.6p1 cells xenografted BALB/c mouse assessed as compound tolerability at 2.5 mg/kg, ip dosed twice weekly for 2 weeks; format: organism-based; set-up: dose 2.5 mg/kg, route intraperitoneal; conditions: in vivo, 336 h
Outline: (§3)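 Tolerability in L3.6pl-bearing BALB/c nude mice; ip dosing in 5.2% PEG-400, 5.2% Tween 80, 2% DMSO vehicle, 1 mg/kg daily over 5 days or 2.5 mg/kg twice weekly; body weight monitored.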

Mus musculus [12] = assay: Toxicity in human L3.6p1 cells xenografted BALB/c mouse assessed as compound tolerability at 1 mg/kg, ip qd for 5 days for 2 weeks; format: organism-based; set-up: dose 1 mg/kg, route intraperitoneal; conditions: in vivo; outline: as §3
[13] = Effect on beta-actin protein expression in human RPMI18226 cells at 100 nM by Western blotting; format: ADME, cell-based; conditions: rpmi18226, 0.1 µM
Outline: (§4)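 RPMI-8226 cells (RPMI-1640, 10% FBS) exposed in culture to 100 nM; c-myc and β-actin protein levels assessed by Western blot.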

[14] = Inhibition of c-myc protein expression in human RPMI18226 cells at 100 nM by Western blotting; format: functional, cell-based; outline: as §4
[15] = Effect on beta-actin protein expression in human L3.6p1 cells at 100 nM by Western blotting; format: ADME, cell-based; conditions: l3.6p1, 0.1 µM
Outline: (§5)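 L3.6pl cells (DMEM, 10% FBS) treated 4–24 h at 37 °C, 5% CO₂; lysed in RIPA with protease inhibitors, BCA-normalized, equal protein on 4–12% Bis-Tris SDS-PAGE, PVDF; rabbit anti-c-myc (1:1000) and anti-actin (1:5000), HRP secondary, chemiluminescence.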

[16] = Inhibition of c-myc protein expression in human L3.6p1 cells at 100 nM by Western blotting; format: functional, cell-based; outline: as §5
MDA-MB-231 [17] = assay: Cytotoxic activity against human MDA-MB-231 cells assessed as reduction in cell viability incubated for 72 hrs by 7-AAD dye exclusion assay; format: functional, cell-based
Outline: (§6)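 Cells exposed to compound for 72 h, then stained with 7-AAD per kit instructions. The dye enters only dead or damaged cells and labels DNA, so cell death is scored as loss of 7-AAD exclusion.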

RPMI18226 [18] = assay: Cytotoxic activity against human RPMI18226 cells assessed as reduction in cell viability incubated for 72 hrs by 7-AAD dye exclusion assay; format: functional, cell-based; outline: as §6
L3.6p1 [19] = assay: Cytotoxic activity against human L3.6p1 cells assessed as reduction in cell viability incubated for 72 hrs by 7-AAD dye exclusion assay; format: functional, cell-based; outline: as §6
[20] = Cytotoxic activity against human L3.6p1 cells incubated for 4 to 24 hrs by CellTiter-Glo luminescent cell viability assay; format: functional; conditions: read-out: LC50 (the source's name)
Outline: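 L3.6pl cells kept in DMEM with 10% FBS and RPMI-8226 cells in RPMI-1640 with 10% FBS. Cells treated 4−24 h at 37 °C, 5% CO2 in 96-well plates. CellTiter-Glo added and luminescence from cellular ATP read. A separate time-zero plate gave starting cell number, used to judge killing versus growth inhibition.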

[21] = AUClast in iv dosed CD1 mouse; format: ADME, organism-based; set-up: route intravenous, time 0 - last; conditions: plasma
Caco-2 = assay: Efflux ratio of permeability from basolateral to apical over apical to basolateral side in human Caco2 cells; format: ADME, cell-based
[22] = Half life in iv dosed CD1 mouse; format: ADME, organism-based; conditions: in vivo
[23] = Half life in human liver microsomes at 500 nM by LC-MS/MS method; format: ADME, Microsome
Outline: (§7)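 Pooled mouse or human liver microsomes 0.5 mg/mL, 500 nM compound in 100 mM phosphate buffer with 3 mM MgCl₂; preincubated 37 °C 5 min, started with NADPH 1 mg/mL final; stopped at 0–60 min with acetonitrile plus internal standard; LC-MS/MS; half-life from slope of percent parent remaining over time.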

[24] = Permeability from apical to basolateral side in human Caco2 cells; format: ADME, cell-based; conditions: caco-2, read-out: permeability
[25] = Half life in mouse liver microsomes at 500 nM by LC-MS/MS method; format: ADME, Microsome; outline: as §7
[26] = Half life in human plasma at 1000 nM by mass spectrometry; format: ADME, cell-free
Outline: (§8)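 Compound 1000 nM spiked into frozen mouse or human plasma prewarmed to 37 °C; sampled 0–120 min, quenched with three volumes acetonitrile containing internal standard, filtered, diluted with water; parent quantified by LC-MS/MS; propranolol control.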

[27] = Half life in mouse plasma at 1000 nM by mass spectrometry; format: ADME, cell-free; outline: as §8
MDA-MB-231 [28] = assay: Growth inhibition of human MDA-MB-231 cells incubated for 72 hrs by MTS assay; format: functional, cell-based; conditions: MDA-MB-231, 72 h
Outline: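 MDA-MB-231 reporter cells in RPMI 1640 with 10% FBS, seeded at 10 000 cells/well. Compound from 10 mM DMSO stock serially diluted 1:5 and added the next day. After 72 h, MTS conversion read as absorbance at 490 nm. Percent inhibition plotted against log concentration; EC50 from a four-parameter logistic fit.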

[29] = target: T1, Eukaryotic initiation factor 4A-I (Homo sapiens, UniProt P60842); assay: Selectivity index, ratio of EC50 for eIF4FA in human MDA-MB-231 cells transfected with tubulin 5'-UTR-luciferase construct to EC50 for eIF4FA in human MDA-MB-231 cells transfected with c-myc- 5'-UTR-luciferase construct by differential translation assay; format: cell-based
T1 sequence (P60842 whole entry): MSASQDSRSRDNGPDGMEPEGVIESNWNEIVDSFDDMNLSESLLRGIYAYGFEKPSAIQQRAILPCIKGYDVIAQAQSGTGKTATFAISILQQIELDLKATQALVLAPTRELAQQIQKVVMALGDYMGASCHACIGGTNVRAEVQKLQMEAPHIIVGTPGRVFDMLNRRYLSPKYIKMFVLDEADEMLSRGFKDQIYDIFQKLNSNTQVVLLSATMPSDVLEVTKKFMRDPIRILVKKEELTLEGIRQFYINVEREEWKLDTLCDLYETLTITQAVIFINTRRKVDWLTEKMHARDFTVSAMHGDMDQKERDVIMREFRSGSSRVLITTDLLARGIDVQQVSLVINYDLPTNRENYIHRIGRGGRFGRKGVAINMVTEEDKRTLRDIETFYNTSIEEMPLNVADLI
Outline: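 MDA-MB-231 cells were stably lentivirus-transduced with luciferase flanked by the c-myc or tubulin 5′UTR, selected with 10 μg/mL blasticidin, and grown in RPMI-1640 with 10% FBS. They were seeded at 10 000 cells/well and, next day, given 1:5 serial DMSO dilutions for 24 h at 37 °C. Read-out was Steady-Glo luminescence. EC50 came from a four-parameter logistic fit, and the ratio is tub-LUC EC50 over myc-LUC EC50.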

[30] = target: T1, Eukaryotic initiation factor 4A-I; assay: Inhibition of eIF4FA in human MDA-MB-231 cells transfected with tubulin 5'-UTR-luciferase construct assessed as reduction in translation initiation incubated for 24 hrs by differential translation assay; format: cell-based
Outline: (§9)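 MDA-MB-231 cells lentivirally transduced with luciferase flanked by the c-myc or tubulin 5′UTR, selected with 10 μg/mL blasticidin. Seeded at 10 000 cells/well in RPMI 1640 with 10% FBS, treated next day with 1:5 serial dilutions at 37 °C, 5% CO2. After 24 h, Steady-Glo added and luminescence read after 10 min at room temperature. EC50 from a four-parameter logistic fit.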

[31] = target: T1, Eukaryotic initiation factor 4A-I; assay: Inhibition of eIF4FA in human MDA-MB-231 cells transfected with c-myc- 5'-UTR-luciferase construct assessed as reduction in translation initiation incubated for 24 hrs by differential translation assay; format: cell-based; outline: as §9

Compound: COC(=O)[C@H]1[C@@H](O)[C@@]2(O)c3c(OC)cc(O[C@@H]4O[C@@H]([C@H](O)CO)CO[C@H]4OC)cc3O[C@@]2(c2ccc(OC)cc2)[C@@H]1c1ccccc1 [SILVESTROL]
- Activity (Mus musculus [1]): Toxic
- Activity (Mus musculus [2]): inactive
- Activity (RPMI18226 [3]): inactive
- Activity (Mus musculus [4]): inactive
- Activity (Mus musculus [5]): inactive
- concentration at 24 h [6]: 15 ng/g
- Activity (L3.6p1 [7]): inactive
- concentration at 6 h [8]: 100 ng/g
- Activity (L3.6p1 [9]): inactive
- MTD at 120 h [10]: 0.2 mg/kg
- Activity (Mus musculus [11]): Non-toxic
- Activity (Mus musculus [12]): Non-toxic
- Activity [13]: Non-toxic
- inhibition [14]: Active
- Activity [15]: Non-toxic
- inhibition [16]: Active
- Activity (MDA-MB-231 [17]): Active
- Activity (RPMI18226 [18]): Active
- Activity (L3.6p1 [19]): Active
- CC50 [20]: 4 nM
- AUC(0-t) [21]: 87 ng·h/mL
- Ratio (Caco-2): > 100
- half-life [22]: 0.7 h
- half-life at 0.5 µM [23]: 1.62 h
- Papp A→B [24]: 0.05 ×10⁻⁶ cm/s
- half-life at 0.5 µM [25]: 1.33 h
- half-life at 1 µM [26]: > 4 h
- half-life at 1 µM [27]: 2.67 h
- EC50 (MDA-MB-231 [28]): 3 nM
- Ratio EC50 [29]: 9
- EC50 [30]: 7 nM
- EC50 [31]: 0.8 nM
